Measured values taken from ChEMBL document CHEMBL1938276, “Design and synthesis of 2-heterocyclyl-3-arylthio-1H-indoles as potent tubulin polymerization and cell growth inhibitors with improved metabolic stability” (J Med Chem, 2011).
Each block holds one compound with its values, some of them ahead of it. The source made the active and inactive calls. The calls are words filed in the database; no cut-off is given here.

What was measured:
[1] = AUC ( 0 to infinity) in nude CD-1 mouse at 15 mg/kg, po by UPLC analysis; type: ADME, organism-based; parameters: time infinity, dose 15 mg/kg, route oral; conditions: plasma
Outline: (§1)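 Male nude CD-1 mice, 4 weeks old; single iv rapid bolus 5 mg/kg in 3% DMSO + 30% PEG400 + 0.9% NaCl, or oral gavage 15 mg/kg in 5% DMSO + 20% PEG400 + water. Blood sampled at multiple times after dosing; plasma proteins precipitated, samples stored at −80 °C, quantified by UPLC-ESI triple-quadrupole MS/MS.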

[2] = Tmax in nude CD-1 mouse at 15 mg/kg, po by UPLC analysis; type: ADME, organism-based; parameters: dose 15 mg/kg, route oral; conditions: in vivo; outline: as §1
[3] = AUC ( 0 to infinity) in nude CD-1 mouse at 5 mg/kg, iv by UPLC analysis; type: ADME, organism-based; parameters: time infinity, dose 5 mg/kg, route intravenous; conditions: plasma; outline: as §1
[4] = test system: Mus musculus; experiment: Oral bioavailability in nude CD-1 mouse at 15 mg/kg by UPLC analysis; type: ADME, organism-based; conditions: in vivo; outline: as §1
[5] = test system: Mus musculus; experiment: Volume of distribution at steady state in nude CD-1 mouse at 5 mg/kg, iv and 15 mg/kg, po by UPLC analysis; type: ADME, organism-based; conditions: in vivo; outline: as §1
[6] = Cmax in nude CD-1 mouse at 15 mg/kg, po by UPLC analysis; type: ADME, organism-based; parameters: dose 15 mg/kg, route oral; conditions: in vivo; outline: as §1
[7] = Cmax in nude CD-1 mouse at 5 mg/kg, iv by UPLC analysis; type: ADME, organism-based; parameters: dose 5 mg/kg, route intravenous; conditions: in vivo; outline: as §1
[8] = test system: A10; experiment: Growth inhibition of rat A10 cells after 48 hrs by MTT assay; type: cell-based; conditions: A10, 48 h
[9] = test system: HeLa; experiment: Induction apoptosis in human HeLa cells at 20 nM after 24 hrs by Annexin V-based flow cytometry analysis
[10] = test system: HT-29; experiment: Antiproliferative activity against human HT-29 cells assessed as growth inhibition after 48 hrs by MTT assay; type: functional, cell-based; conditions: HT-29, 48 h
[11] = test system: HeLa; experiment: Cell cycle arrest in human HeLa cells assessed as accumulation at G2/M phase at 20 nM after 24 hrs by propidium iodide staining based flow cytometry analysis (reference value: 0.10 %); type: functional
[12] = test system: HUVEC; experiment: Growth inhibition of HUVEC cells after 48 hrs by MTT assay; type: cell-based; conditions: Homo sapiens
[13] = test system: HeLa; experiment: Induction apoptosis in human HeLa cells at 20 nM after 24 hrs by Annexin V-based flow cytometry analysis; type: functional, cell-based
[14] = Growth inhibition of potorous tridactylus PtK2 cells after 48 hrs by MTT assay; type: cell-based; conditions: PtK2, 48 h
[15] = test system: HeLa; experiment: Induction apoptosis in human HeLa cells at 10 nM after 24 hrs by Annexin V-based flow cytometry analysis; type: functional, cell-based
[16] = Growth inhibition of human HSMC cells after 48 hrs by MTT assay; type: cell-based
[17] = test system: HeLa; experiment: Induction apoptosis in human HeLa cells assessed as caspase -3 activity at 100 nM after 24 hrs by single-cell immunofluorescence assay; type: functional, cell-based
[18] = test system: HeLa; experiment: Induction of mitotic arrest in human HeLa cells assessed as accumulation at G2/M phase at 2 to 20 nM after 24 hrs by flow cytometry analysis relative to control; type: functional, cell-based
[19] = test system: A549; experiment: Antiproliferative activity against human A549 cells assessed as growth inhibition after 48 hrs by MTT assay; conditions: A549, 48 h
[20] = test system: Liver microsomes; experiment: Metabolic stability in human liver microsomes assessed as compound remaining after 30 mins by LC-MS/MS analysis; type: ADME, Microsome; conditions: 0.5 h
Outline: (§2)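 Compound at 1 μM final, in duplicate, preincubated 10 min at 37 °C with liver microsomes (0.5 mg/mL final) in potassium phosphate buffer pH 7.4 with 3 mM MgCl2; started with NADP/glucose-6-phosphate/G6P dehydrogenase. Samples taken 0–30 min, quenched in acetonitrile, quantified by LC-MS/MS; percent remaining at 30 min versus time zero peak area; no-cofactor control included.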

[21] = test system: Liver; experiment: Metabolic stability in mouse liver microsomes assessed as compound remaining after 30 mins by LC-Ms/Ms analysis; type: ADME, Microsome; conditions: 0.5 h; outline: as §2
[22] = test system: OVCAR-8; experiment: cells; conditions: Homo sapiens, OVCAR-8, 96 h
[23] = Growth inhibition of doxorubicin-resistant human NCI-ADR-RES cells overexpressing P-glycoprotein after 96 hrs; type: functional, cell-based

SMILES: COc1ccc(/C=C\c2cc(OC)c(OC)c(OC)c2)cc1O [COMBRETASTATIN A4]
IC50 [8]: 1 nM
Activity [9]: Active
IC50 [10]: > 10000 nM
Activity [11]: 80%
IC50 [12]: 1 nM
Activity [13]: Active
IC50 [14]: 3 nM
Activity [15]: Active
IC50 [16]: 5 nM
Activity [17]: Active
Activity [18]: Active
IC50 [19]: > 10000 nM

SMILES: CC(=O)O[C@H]1C(=O)[C@@]2(C)[C@H]([C@H](OC(=O)c3ccccc3)[C@]3(O)C[C@H](OC(=O)[C@H](O)[C@@H](NC(=O)c4ccccc4)c4ccccc4)C(C)=C1C3(C)C)[C@]1(OC(C)=O)CO[C@@H]1C[C@@H]2O [PACLITAXEL]
IC50 [22]: 2 nM

SMILES: CC[C@]1(O)C[C@@H]2CN(CCc3c([nH]c4ccccc34)[C@@](C(=O)OC)(c3cc4c(cc3OC)N(C)[C@H]3[C@@](O)(C(=O)OC)[C@H](OC(C)=O)[C@]5(CC)C=CCN6CC[C@]43[C@@H]65)C2)C1 [VINBLASTINE]
Activity [9]: Active
Activity [11]: 80%
Activity [13]: Active
IC50 [22]: 15 nM
Activity [15]: Active
Activity [17]: Active
Activity [18]: Active

SMILES: CCC1=C[C@@H]2CN(C1)Cc1c([nH]c3ccccc13)[C@@](C(=O)OC)(c1cc3c(cc1OC)N(C)[C@H]1[C@@](O)(C(=O)OC)[C@H](OC(C)=O)[C@]4(CC)C=CCN5CC[C@]31[C@@H]54)C2 [VINORELBINE]
IC50 [23]: 5000 nM

Second part, the compound after the results:

AUC(0-inf) [1]: 9720 ng·h/mL
Tmax [2]: 2 h
AUC(0-inf) [3]: 2910 ng·h/mL
F [4]: 110%
Vdss [5]: 1.59 L/kg
Cmax [6]: 1340 ng/mL
Cmax [7]: 35.7 ng/mL
SMILES: COc1cc(Sc2c(-c3cc[nH]c3)[nH]c3ccccc23)cc(OC)c1OC

Stability [20]: 6.6%
Stability [21]: 0.07%
SMILES: CCOc1ccc2ccc(=O)oc2c1 [ETHOXYCOUMARIN]
